Consider 14 compounds from BindingDB's records for doi:10.1021/jm050754u (Abbott Laboratories, 2006).

The structures appear in SMILES notation.

Chain of Bcl-2-like protein 1 (Q07817 whole entry): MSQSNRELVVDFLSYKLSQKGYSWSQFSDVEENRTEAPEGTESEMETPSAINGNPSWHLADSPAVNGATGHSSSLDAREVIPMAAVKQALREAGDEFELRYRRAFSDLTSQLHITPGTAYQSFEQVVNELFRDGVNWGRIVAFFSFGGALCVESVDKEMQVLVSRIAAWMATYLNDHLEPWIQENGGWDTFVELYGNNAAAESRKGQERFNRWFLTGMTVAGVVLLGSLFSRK

The first assay deals with Bcl-2-like protein 1 (Homo sapiens, UniProt Q07817). Description: Activity towards mouse FL5.12 cell line transfected with Bcl-XL in presence of gelatin. Summed up:
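Bcl-XL-transfected murine FL5.12 (IL-3 dependent) grown in RPMI with 10% FBS and WEHI-3B conditioned medium as the IL-3 source. Switched to IL-3-depleted, FBS-free medium for 2 days. Then placed in gelatin assay medium (3.4 mg/mL bovine gelatin) or 3% FBS assay medium. Serial compound dilutions added for 24 h. Viability read by MTS or CellTiter-Glo; duplicate values per determination; EC50.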
A word on the EC50: it is the concentration needed to bring the measured effect to its halfway point. `COc1cc(CCCN2CCOCC2)ccc1-c1ccc(C(=O)NS(=O)(=O)c2ccc(N[C@H](CCCCN)CSc3ccccc3)c([N+](=O)[O-])c2)cc1` [4-((R)-5-amino-1-phenylsulfanylmethylpentylamino)-N-[2'-methoxy-4'-(3-morpholin-4-ylpropyl)biphenyl-4-carbonyl]-3-nitrobenzenesulfonamide]: the EC50 was found to be 3.05 µM.

Target in a further assay: not listed separately
Description: Activity towards mouse FL5.12 cell line transfected with Bcl-XL in presence of gelatin.
`COc1cc(CCCN2CCOCC2)ccc1-c1ccc(C(=O)NS(=O)(=O)c2ccc(N[C@H](CCN(C)C)CSc3ccccc3)c([N+](=O)[O-])c2)cc1` [4-((R)-3-dimethylamino-1-phenylsulfanylmethylpropylamino)-N-[2'-methoxy-4'-(3-morpholin-4-ylpropyl)biphenyl-4-carbonyl]-3-nitrobenzenesulfonamide]: the EC50 amounted to 0.399 µM.
On the same count and under the same terms, in the case of `COc1cc(CCCN2CCOCC2)ccc1-c1ccc(C(=O)NS(=O)(=O)c2ccc(N[C@H](CCCN(C)C)CSc3ccccc3)c([N+](=O)[O-])c2)cc1` [4-((R)-4-Dimethylamino-1-phenylsulfanylmethylbutylamino)-N-[2'-methoxy-4'-(3-morpholin-4-ylpropyl)biphenyl-4-carbonyl]-3-nitrobenzenesulfonamide] it was 3.01 µM.
Still for that read-out and setting: the figure for `CN(C)CCC[C@H](CSc1ccccc1)Nc1ccc(S(=O)(=O)NC(=O)c2ccc(N3CCC(C)(C)CC3)cc2)cc1[N+](=O)[O-]` [4-((R)-4-dimethylamino-1-phenylsulfanylmethylbutylamino)-N-[4-(4,4-dimethylpiperidin-1-yl)benzoyl]-3-nitrobenzenesulfonamide] is 2 µM; for `CC1(C)CCN(c2ccc(C(=O)NS(=O)(=O)c3ccc(N[C@H](CCCCN)CSc4ccccc4)c([N+](=O)[O-])c3)cc2)CC1` [4-((R)-5-amino-1-phenylsulfanylmethylpentylamino)-N-[4-(4,4-dimethylpiperidin-1-yl)benzoyl]-3-nitrobenzenesulfonamide] it is 4.13 µM.
Still for that read-out and setting: in the case of `COc1cc(CCCN2CCOCC2)ccc1-c1ccc(C(=O)NS(=O)(=O)c2ccc(N[C@H](CCCCN(C)C)CSc3ccccc3)c([N+](=O)[O-])c2)cc1` [4-((R)-5-dimethylamino-1-phenylsulfanylmethylpentylamino)-N-[2'-methoxy-4'-(3-morpholin-4-ylpropyl)biphenyl-4-carbonyl]-3-nitrobenzenesulfonamide] it was 1.2 µM.
Regarding `CN(C)CCCC[C@H](CSc1ccccc1)Nc1ccc(S(=O)(=O)NC(=O)c2ccc(N3CCC(C)(C)CC3)cc2)cc1[N+](=O)[O-]` [4-((R)-5-dimethylamino-1-phenylsulfanylmethylpentylamino)-N-[4-(4,4-dimethylpiperidin-1-yl)benzoyl]-3-nitrobenzenesulfonamide], the EC50 was determined as 1.08 µM.
Same read-out and setting: in the case of `CN(C)CC[C@@H](CSc1ccccc1)Nc1ccc(S(=O)(=O)NC(=O)c2ccc(N3CCC(C)(C)CC3)cc2)cc1[N+](=O)[O-]` [4-((S)-3-dimethylamino-1-phenylsulfanylmethylpropylamino)--[4-(4,4-dimethylpiperidin-1-yl)benzoyl]-3-nitrobenzenesulfonamide] it was 9.5 µM; in that of `COc1cc(CCCN2CCOCC2)ccc1-c1ccc(C(=O)NS(=O)(=O)c2ccc(N[C@@H](CCN(C)C)CSc3ccccc3)c([N+](=O)[O-])c2)cc1` [4-((S)-3-dimethylamino-1-phenylsulfanylmethylpropylamino)-N-[2'-methoxy-4'-(3-morpholin-4-ylpropyl)biphenyl-4-carbonyl]-3-nitrobenzenesulfonamide], 32.5 µM.
Still for that read-out and setting: the figure for `COc1cc(CCCN2CCOCC2)ccc1-c1ccc(C(=O)NS(=O)(=O)c2ccc(N[C@@H](CSc3ccccc3)CC(=O)N(C)C)c([N+](=O)[O-])c2)cc1` [(R)-3-(4-{[2'-methoxy-4'-(3-morpholin-4-ylpropyl)biphenyl-4-carbonyl]sulfamoyl}-2-nitrophenylamino)-N,N-dimethyl-4-phenylsulfanylbutyramide] is 1.28 µM.
`CN(C)C(=O)C[C@H](CSc1ccccc1)Nc1ccc(S(=O)(=O)NC(=O)c2ccc(N3CCC(C)(C)CC3)cc2)cc1[N+](=O)[O-]` [(R)-3-{4-[4-(4,4-dimethylpiperidin-1-yl)benzoylsulfamoyl]-2-nitrophenylamino}-N,N-dimethyl-4-phenylsulfanylbutyramide]: the EC50 was 2.14 µM.
For `COc1cc(CCCN2CCOCC2)ccc1-c1ccc(C(=O)NS(=O)(=O)c2ccc(N[C@H](CCN3CCOCC3)CSc3ccccc3)c([N+](=O)[O-])c2)cc1` [N-[2'-methoxy-4'-(3-morpholin-4-ylpropyl)biphenyl-4-carbonyl]-4-((R)-3-morpholin-4-yl-1-phenylsulfanylmethylpropylamino)-3-nitrobenzenesulfonamide], the half-maximal effective concentration (EC50) was 0.382 µM.
In the case of `CC1(C)CCN(c2ccc(C(=O)NS(=O)(=O)c3ccc(N[C@H](CCN4CCOCC4)CSc4ccccc4)c([N+](=O)[O-])c3)cc2)CC1` [N-[4-(4,4-dimethylpiperidin-1-yl)benzoyl]-4-((R)-3-morpholin-4-yl-1-phenylsulfanylmethylpropylamino)-3-nitrobenzenesulfonamide], the EC50 turned out to be 0.368 µM.
With `CC1(C)CCN(c2ccc(C(=O)NS(=O)(=O)c3ccc(N[C@@H](CCN4CCOCC4)CSc4ccccc4)c([N+](=O)[O-])c3)cc2)CC1` [N-[4-(4,4-dimethylpiperidin-1-yl)benzoyl]-4-((S)-3-morpholin-4-yl-1-phenylsulfanylmethylpropylamino)-3-nitrobenzenesulfonamide], the EC50 came to 4.2 µM.
